Results as given in ChEMBL document CHEMBL4017539, “Oral Delivery of Propofol with Methoxymethylphosphonic Acid as the Delivery Vehicle” (J Med Chem, 2017).

Experiments:
Mus musculus [1] = assay: Anesthetic activity in ICR mouse assessed as anesthetic duration time at 200 mg equiv/kg parent drug administered via oral gavage; type: functional
How it was run: (§1)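 Male and female ICR mice (20 ± 2 g), fasted overnight, dosed by gavage in 10% DMSO, 20% Solutol HS-15, 70% saline (n = 10/group for diastereoisomeric mixtures, n = 6/group for single diastereoisomers). Mice were placed on their backs until righting stopped. Read-outs were onset of LORR, anesthetic duration, percent with LORR and percent mortality per group.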

Mus musculus [2] = assay: Anesthetic activity in ICR mouse assessed as loss of righting reflex at 200 mg equiv/kg parent drug administered via oral gavage relative to control; type: functional; how it was run: as §1
Mus musculus [3] = assay: Anesthetic activity in ICR mouse assessed as onset time for loss of righting reflex at 200 mg equiv/kg parent drug administered via oral gavage; type: functional; how it was run: as §1
[4] = Toxicity in ICR mouse assessed as death at 200 mg equiv/kg parent drug administered via oral gavage relative to control; conditions: in vivo; how it was run: as §1
[5] = Half life in Beagle dog at 6.9 mg/kg, po by LC-MS/MS analysis; conditions: in vivo
[6] = Half life in Beagle dog at 3 mg/kg, iv administered as single bolus dose by LC-MS/MS analysis; conditions: in vivo
in vivo [7] = conditions: Beagle, dog, po, 6.9 mg/kg
in vivo [8] = conditions: Beagle, dog, iv, 3 mg/kg
in vivo [9] = conditions: Beagle, dog, po, 6.9 mg/kg; remark: listed apart in the source
in vivo [10] = conditions: Beagle, dog, iv, 3 mg/kg; remark: listed apart in the source
in vivo [11] = conditions: Beagle, dog, po, 6.9 mg/kg; remark: listed apart in the source
[12] = Half life in Beagle dog at 10 mg/kg, po by LC-MS/MS analysis; type: ADME, organism-based, Canis lupus familiaris; conditions: in vivo
How it was run: (§2)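 Beagle dogs (n=3/group) received a single i.v. bolus of parent drug, then after a one-week washout received the prodrug i.g. in 5% DMSO, 5% Solutol HS-15 (30%, w/v), 90% saline. Heparinized blood was taken to 24 h, and plasma was obtained at 2–8 °C and stored at -80 °C. Parent drug was measured by LC-MS/MS and analysed non-compartmentally. Oral bioavailability was oral versus i.v. exposure to the active compound.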

[13] = Cmax in Beagle dog at 1 mg/kg, iv administered as single bolus dose by LC-MS/MS analysis; type: ADME, organism-based, Canis lupus familiaris; set-up: dose 1 mg/kg, route intravenous; conditions: in vivo; how it was run: as §2
[14] = Half life in Beagle dog at 1 mg/kg, iv administered as single bolus dose by LC-MS/MS analysis; type: ADME, organism-based, Canis lupus familiaris; conditions: in vivo; how it was run: as §2
[15] = AUC (0 to t) in Beagle dog at 10 mg/kg, po by LC-MS/MS analysis; type: ADME, organism-based, Canis lupus familiaris; conditions: in vivo
[16] = Cmax in Beagle dog at 10 mg/kg, po by LC-MS/MS analysis; type: ADME, organism-based, Canis lupus familiaris; set-up: dose 10 mg/kg, route oral; conditions: in vivo; how it was run: as §2
[17] = AUC (0 to t) in Beagle dog at 1 mg/kg, iv administered as single bolus dose by LC-MS/MS analysis; type: ADME, organism-based, Canis lupus familiaris; conditions: in vivo
[18] = Oral bioavailability in Beagle dog at 10 mg/kg by LC-MS/MS analysis; type: ADME, organism-based, Canis lupus familiaris; conditions: in vivo; how it was run: as §2
[19] = AUC (0 to t) in Beagle dog at 0.2 mg/kg, iv administered as single bolus dose by LC-MS/MS analysis; type: ADME, organism-based, Canis lupus familiaris; conditions: in vivo
[20] = Half life in Beagle dog at 0.2 mg/kg, iv administered as single bolus dose by LC-MS/MS analysis; type: ADME, organism-based, Canis lupus familiaris; conditions: in vivo
How it was run: (§3)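 Beagle dogs (n=3/group) received the parent drug as an intravenous bolus. Heparinized blood was drawn pre-dose and at 2, 5, 10, 20 and 30 min and 1, 2, 4, 6, 8, 10, 12 and 24 h. Plasma was separated by centrifugation at 2–8 °C and stored at -80 °C. Parent drug was measured by LC-MS/MS, and parameters were derived by non-compartmental analysis.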

[21] = Cmax in Beagle dog at 0.2 mg/kg, iv administered as single bolus dose by LC-MS/MS analysis; type: ADME, organism-based, Canis lupus familiaris; set-up: dose 0.2 mg/kg, route intravenous; conditions: in vivo; how it was run: as §3
Mus musculus [22] = assay: Anesthetic activity in ICR mouse assessed as anesthetic duration time at 100 mg equiv/kg parent drug administered via oral gavage; type: functional; how it was run: as §1
[23] = Toxicity in ICR mouse assessed as death at 100 mg equiv/kg parent drug administered via oral gavage relative to control; conditions: in vivo; how it was run: as §1
Mus musculus [24] = assay: Anesthetic activity in ICR mouse assessed as onset time for loss of righting reflex at 100 mg equiv/kg parent drug administered via oral gavage; type: functional; how it was run: as §1
Mus musculus [25] = assay: Anesthetic activity in ICR mouse assessed as loss of righting reflex at 100 mg equiv/kg parent drug administered via oral gavage relative to control; type: functional; how it was run: as §1
[26] = Cmax in Beagle dog at 2 mg/kg, iv administered as single bolus dose by LC-MS/MS analysis; type: ADME, organism-based, Canis lupus familiaris; set-up: dose 2 mg/kg, route intravenous; conditions: in vivo; how it was run: as §2
[27] = Half life in Beagle dog at 2 mg/kg, iv administered as single bolus dose by LC-MS/MS analysis; type: ADME, organism-based, Canis lupus familiaris; conditions: in vivo; how it was run: as §2
[28] = AUC (0 to t) in Beagle dog at 2 mg/kg, iv administered as single bolus dose by LC-MS/MS analysis; type: ADME, organism-based, Canis lupus familiaris; conditions: in vivo
Mus musculus [29] = assay: Sleep promoting activity in ICR mouse assessed as pentobarbital induced sleep time at 75 mg/kg, po administered 5 mins before pentobarbital injection (reference value: 33 +/- 20 min); type: functional
How it was run: (§4)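 Fasted male and female ICR mice (n=10/group) received vehicle or 55, 65 or 75 mg/kg orally in 10% DMSO, 20% Solutol HS-15 (30%, w/v), 70% saline, 5 min before pentobarbital 40 mg/kg i.p. Sleep duration ran from falling asleep to recovery of the righting reflex. Data are mean ± SEM versus vehicle.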

Mus musculus [30] = assay: Sleep promoting activity in ICR mouse assessed as pentobarbital induced sleep time at 65 mg/kg, po administered 5 mins before pentobarbital injection (reference value: 33 +/- 20 min); type: functional; how it was run: as §4
Mus musculus [31] = assay: Sleep promoting activity in po dosed ICR mouse assessed as increase in pentobarbital induced sleep time administered 5 mins before pentobarbital injection; type: functional, organism-based; how it was run: as §4

| SMILES | Time (Mus musculus [1]) | Activity (Mus musculus [2]) | Time (Mus musculus [3]) | mortality [4] | further results |
| --- | --- | --- | --- | --- | --- |
| CCOC(=O)[C@H](C)NP(=O)(COC)Oc1c(C(C)C)cccc1C(C)C (stereo partly specified) | 60.31 min | 100% | 4.5 min | 10% |  |
| CC(C)c1cccc(C(C)C)c1O [PROPOFOL] |  |  |  |  | half-life [5]: 38.4 min; half-life [6]: 12 min; AUC(0-t) (in vivo [7]): 102 ng·h/mL; AUC(0-t) (in vivo [8]): 616 ng·h/mL; bioavailability (in vivo [9]): 7.3%; Cmax (in vivo [10]): 2050 ng/mL; Cmax (in vivo [11]): 97 ng/mL |
| C=CCN1CC[C@]23c4c5ccc(O)c4O[C@H]2C(=O)CC[C@@]3(O)[C@H]1C5 [NALOXONE] |  |  |  |  | half-life [12]: 539 min; Cmax [13]: 196 ng/mL; half-life [14]: 22.8 min; AUC(0-t) [15]: 117 ng·h/mL; Cmax [16]: 43 ng/mL; AUC(0-t) [17]: 122 ng·h/mL; bioavailability [18]: 9.6% |
| C[C@]12CC[C@@H]3c4ccc(O)cc4CC[C@H]3[C@@H]1CC[C@@H]2O [ESTRADIOL] |  |  |  |  | AUC(0-t) [19]: 28 ng·h/mL; half-life [20]: 16.2 min; Cmax [21]: 76 ng/mL |
| CCOC(=O)[C@H](C)N[P@@](=O)(COC)Oc1c(C(C)C)cccc1[C@H](C)C1CC1 |  |  |  |  | Time (Mus musculus [22]): 85.23 min; mortality [23]: 17%; Time (Mus musculus [24]): 4.35 min; Activity (Mus musculus [25]): 100% |
| CCOC(=O)[C@H](C)N[P@@](=O)(COC)Oc1c(C(C)C)cccc1C(C)C | 47.24 min | 33% | 9.68 min | 0% |  |
| CCOC(=O)[C@H](C)NP(=O)(COC)Oc1c(C(C)C)cccc1[C@H](C)C1CC1 (stereo partly specified) |  |  |  |  | Time (Mus musculus [22]): 74.44 min; mortality [23]: 50%; Time (Mus musculus [24]): 4.49 min; Activity (Mus musculus [25]): 100% |
| CCOC(=O)CNP(=O)(COC)Oc1c(C(C)C)cccc1C(C)C (stereo unspecified) | 32.48 min | 70% | 14.37 min | 0% |  |
| CCc1c2c(nc3ccc(O)cc13)-c1cc3c(c(=O)n1C2)COC(=O)[C@]3(O)CC [7-ETHYL-10-HYDROXYCAMPTOTHECIN] |  |  |  |  | Cmax [26]: 983 ng/mL; half-life [27]: 160 min; AUC(0-t) [28]: 410 ng·h/mL |
| CCOC(=O)[C@@H](C)NP(=O)(COC)Oc1c(C(C)C)cccc1C(C)C (stereo partly specified) | 44.8 min | 100% | 9.48 min | 10% |  |
| COCP(=O)(N[C@@H](C)C(=O)OCc1ccccc1)Oc1c(C(C)C)cccc1C(C)C (stereo partly specified) | 94.61 min | 50% | 9.34 min | 10% |  |
| COCP(=O)(N[C@@H](C)C(=O)OCC(C)C)Oc1c(C(C)C)cccc1C(C)C (stereo partly specified) | 24.47 min | 100% | 8.36 min | 10% |  |
| CCOC(=O)[C@H](C)NP(=O)(CN1CCOCC1)Oc1c(C(C)C)cccc1C(C)C (stereo partly specified) | 16.18 min | 60% | 7.65 min | 10% |  |
| CC(C)c1cccc([C@H](C)C2CC2)c1O [CIPEPOFOL] |  |  |  |  | Cmax [26]: 1610 ng/mL; half-life [12]: 26.4 min; half-life [27]: 12 min; AUC(0-t) [28]: 417 ng·h/mL; AUC(0-t) [15]: 162 ng·h/mL; Cmax [16]: 233 ng/mL; bioavailability [18]: 7.7% |
| CCOC(=O)[C@H](C)NP(=O)(CO)Oc1c(C(C)C)cccc1C(C)C (stereo partly specified) | 19.19 min | 40% | 6.91 min | 10% |  |
| COCP(=O)(N[C@@H](C)C(=O)OC(C)C)Oc1c(C(C)C)cccc1C(C)C (stereo partly specified) | 59.38 min | 40% | 12.7 min | 0% |  |
| CCOC(=O)C(C)(C)NP(=O)(COC)Oc1c(C(C)C)cccc1C(C)C (stereo unspecified) | 115.9 min | 100% | 6.74 min | 20% |  |
| CCOC(=O)[C@H](C)N[P@](=O)(COC)Oc1c(C(C)C)cccc1C(C)C | 40.1 min | 100% | 4.38 min | 0% | Time (Mus musculus [29]): 82 min; Time (Mus musculus [30]): 69 min; Activity (Mus musculus [31]): Dose-dependent effect |
| CCOC(=O)[C@H](C)N[P@](=O)(COC)Oc1c(C(C)C)cccc1[C@H](C)C1CC1 |  |  |  |  | Time (Mus musculus [22]): 107.68 min; mortality [23]: 0%; Time (Mus musculus [24]): 3.98 min; Activity (Mus musculus [25]): 100% |
